Experimental data as given in ChEMBL document CHEMBL1155986, “Discovery of 4H-pyrazolo[1,5-a]pyrimidin-7-ones as potent inhibitors of hepatitis C virus polymerase” (Bioorg Med Chem Lett, 2009).

Key:
[1] = Inhibition of HCV NS5B deltaC21 polymerase assessed as [3H]GTP incorporation after 3 hrs by scintillation proximity assay; set-up: species or system Hepacivirus hominis
Method in brief: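 Scintillation proximity assay with the NS5B Δ21 construct at 50 nM, using a polyC/oligoG template/primer with raised GTP and [3H]-GTP levels. The reaction ran 3 h at room temperature, and labelled GTP incorporation was read by scintillation counting.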

[2] = Inhibition of HCV NS5B deltaC55 polymerase assessed as [3H]GTP incorporation after 50 min by scintillation proximity assay; set-up: species or system Hepacivirus hominis
Method in brief: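 NS5B Δ55 construct (6 nM) with biotinylated oligoG12/polyC template/primer, [3H]-GTP and unlabelled GTP, in 20 mM HEPES pH 7.3, 7.5 mM DTT, 10 mM MgCl2, 60 mM NaCl, BSA and RNasIN. Reactions ran 50 min at room temperature, were stopped with streptavidin SPA beads containing 100 mM EDTA, and were scintillation counted. IC50 came from single experiments over 11 twofold dilutions, accepted only if the positive internal control fell within its SD range.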

Hepatitis C virus = assay: Antiviral activity against HCV by cell-based replicon assay; format: functional, Hepacivirus hominis

O=C(O)c1cc2[nH]c(-c3ccc(Oc4cccc(C(F)(F)F)c4)cc3)c(C3CCCCC3)c(=O)n2n1
IC50 [1]: Not Active | IC50 [2]: 930 nM

O=C(O)c1cc2[nH]c(-c3ccc(OCc4ccccc4)cc3)c(CCC3CCCCC3)c(=O)n2n1
IC50 ([1]; read-out: IC50): 170 nM | IC50 [2]: 600 nM

O=C(N[C@@H](Cc1c[nH]c2ccccc12)C(=O)O)c1cc2[nH]c(-c3cccs3)c(C3CCCCC3)c(=O)n2n1
IC50 ([1]; read-out: IC50): 200 nM

C=CCCc1c(-c2ccc(OCc3ccccc3)cc2)[nH]c2cc(C(=O)O)nn2c1=O
IC50 ([1]; read-out: IC50): 6700 nM | IC50 [2]: 15000 nM

O=C(O)c1cc2[nH]c(-c3ccc(OCc4ccccc4)cc3)c(CC3CCCCC3)c(=O)n2n1
IC50 ([1]; read-out: IC50): 400 nM | IC50 [2]: 3800 nM

O=C(O)c1cc2[nH]c(-c3ccc(OCc4ccccc4)cc3)c(Cc3ccccc3)c(=O)n2n1
IC50 ([1]; read-out: IC50): 4200 nM | IC50 [2]: 8900 nM

O=C(O)c1cc2[nH]c(-c3ccc(OCc4ccccc4)cc3)c(CC3CCCO3)c(=O)n2n1 (stereo not drawn)
IC50 ([1]; read-out: IC50): 10000 nM | IC50 [2]: > 12500 nM

COc1cccc(COc2ccc(-c3[nH]c4cc(C(=O)O)nn4c(=O)c3C3CCCCC3)cc2)c1
IC50 ([1]; read-out: IC50): 1000 nM | IC50 [2]: 1200 nM

O=C(N[C@@H](Cc1c[nH]cn1)C(=O)O)c1cc2[nH]c(-c3ccco3)c(C3CCCCC3)c(=O)n2n1
IC50 ([1]; read-out: IC50): 640 nM

O=C(O)c1cc2[nH]c(-c3ccc(Oc4cccc(Cl)c4)cc3)c(C3CCCCC3)c(=O)n2n1
IC50 [1]: Not Active | IC50 [2]: 3300 nM

O=C(N[C@@H](Cc1ccc(O)cc1)C(=O)O)c1cc2[nH]c(-c3ccco3)c(C3CCCCC3)c(=O)n2n1
IC50 ([1]; read-out: IC50): 70 nM

COC(=O)[C@H](Cc1c[nH]c2ccccc12)NC(=O)c1cc2[nH]c(-c3ccco3)c(C3CCCCC3)c(=O)n2n1
IC50 ([1]; read-out: IC50): 270 nM

O=C(N[C@@H](Cc1c[nH]c2ccccc12)C(=O)O)c1cc2[nH]c(-c3cccc(F)c3)c(C3CCCCC3)c(=O)n2n1
IC50 ([1]; read-out: IC50): 230 nM

O=C(O)c1cc2[nH]c(-c3ccc(-c4ccccc4)cc3)c(C3CCCCC3)c(=O)n2n1
IC50 ([1]; read-out: IC50): 3100 nM | IC50 [2]: 3300 nM

O=C(O)c1cc2[nH]c(-c3ccc(OCc4cccc(OC(F)(F)F)c4)cc3)c(C3CCCCC3)c(=O)n2n1
IC50 ([1]; read-out: IC50): 1500 nM | IC50 [2]: 2200 nM

CC(C)Cc1c(-c2ccc(OCc3ccccc3)cc2)[nH]c2cc(C(=O)O)nn2c1=O
IC50 ([1]; read-out: IC50): 9500 nM | IC50 [2]: 15000 nM

COCCc1c(-c2ccc(OCc3ccccc3)cc2)[nH]c2cc(C(=O)O)nn2c1=O
IC50 ([1]; read-out: IC50): 3700 nM | IC50 [2]: 13000 nM

O=C(O)c1cc2[nH]c(-c3ccc(Oc4ccccc4)cc3)c(C3CCCCC3)c(=O)n2n1
IC50 [1]: Not Active | IC50 [2]: 6300 nM

O=C(O)c1cc2[nH]c(-c3cccc(F)c3)c(C3CCCCC3)c(=O)n2n1
IC50 ([1]; read-out: IC50): 380 nM | IC50 [2]: 2300 nM

COc1cccc(Oc2ccc(-c3[nH]c4cc(C(=O)O)nn4c(=O)c3C3CCCCC3)cc2)c1
IC50 [1]: Not Active | IC50 [2]: 900 nM

O=C(NS(=O)(=O)Cc1ccccc1)c1cc2[nH]c(-c3ccco3)c(C3CCCCC3)c(=O)n2n1
IC50 ([1]; read-out: IC50): 180 nM

O=C(O)c1cc2[nH]c(-c3ccc(OCc4ccccc4)cc3)c(C3CCCCC3)c(=O)n2n1
IC50 ([1]; read-out: IC50): 1000 nM | IC50 [2]: 1500 nM

O=C(O)c1cc2[nH]c(-c3ccc(OCc4ccccc4)cc3)c(-c3ccccc3)c(=O)n2n1
IC50 ([1]; read-out: IC50): > 12500 nM | IC50 [2]: > 50000 nM

O=C(N[C@H](Cc1ccc(O)cc1)C(=O)O)c1cc2[nH]c(-c3ccco3)c(C3CCCCC3)c(=O)n2n1
IC50 ([1]; read-out: IC50): 300 nM

O=C(O)c1cc2[nH]c(-c3ccc(OCc4ccccc4)cc3)c(CCc3ccccc3)c(=O)n2n1
IC50 ([1]; read-out: IC50): 1200 nM | IC50 [2]: 2200 nM

O=C(N[C@@H](Cc1c[nH]c2ccccc12)C(=O)O)c1cc2[nH]c(-c3ccco3)c(C3CCCCC3)c(=O)n2n1
Activity (Hepatitis C virus): 50 µM | IC50 ([1]; read-out: IC50): 50 nM

C=CCc1c(-c2ccc(OCc3ccccc3)cc2)[nH]c2cc(C(=O)O)nn2c1=O
IC50 ([1]; read-out: IC50): > 12500 nM | IC50 [2]: > 50000 nM

O=C(O)c1cc2[nH]c(-c3ccc(OCc4ccccc4)cc3)c(CC3CCC3)c(=O)n2n1
IC50 ([1]; read-out: IC50): 2800 nM | IC50 [2]: 8800 nM

COc1ccc(-c2[nH]c3cc(C(=O)O)nn3c(=O)c2C2CCCCC2)cc1
IC50 [1]: Not Active | IC50 [2]: 3900 nM

O=C(O)c1cc2[nH]c(-c3ccc(Cc4ccccc4)cc3)c(C3CCCCC3)c(=O)n2n1
IC50 ([1]; read-out: IC50): 2600 nM | IC50 [2]: 4000 nM

O=C(O)c1cc2[nH]c(-c3ccc(OCc4ccccc4)cc3)c(CCCc3ccccc3)c(=O)n2n1
IC50 ([1]; read-out: IC50): 2500 nM | IC50 [2]: 5900 nM

O=C(N[C@H](C(=O)O)c1ccc(O)cc1)c1cc2[nH]c(-c3ccco3)c(C3CCCCC3)c(=O)n2n1
IC50 ([1]; read-out: IC50): 200 nM

O=C(N[C@@H](Cc1ccc(O)cc1)C(=O)O)c1cc2[nH]c(-c3cccc(F)c3)c(C3CCCCC3)c(=O)n2n1
IC50 ([1]; read-out: IC50): 680 nM

CC(C)CCc1c(-c2ccc(OCc3ccccc3)cc2)[nH]c2cc(C(=O)O)nn2c1=O
IC50 ([1]; read-out: IC50): 1500 nM | IC50 [2]: 5800 nM

O=C(O)c1cc2[nH]c(-c3cccs3)c(C3CCCCC3)c(=O)n2n1
IC50 ([1]; read-out: IC50): 1100 nM | IC50 [2]: 6400 nM

O=C(O)c1cc2[nH]c(-c3ccco3)c(C3CCCCC3)c(=O)n2n1
IC50 ([1]; read-out: IC50): 290 nM | IC50 [2]: 2800 nM

O=C(N[C@@H](Cc1c[nH]c2ccccc12)C(=O)O)c1cc2[nH]c(-c3ccoc3)c(C3CCCCC3)c(=O)n2n1
IC50 ([1]; read-out: IC50): 60 nM

CC(C)=CCCc1c(-c2ccc(OCc3ccccc3)cc2)[nH]c2cc(C(=O)O)nn2c1=O
IC50 ([1]; read-out: IC50): 3500 nM | IC50 [2]: 10000 nM

O=C(O)c1cc2[nH]c(-c3ccc(OCc4cccc(C(F)(F)F)c4)cc3)c(C3CCCCC3)c(=O)n2n1
IC50 ([1]; read-out: IC50): 900 nM | IC50 [2]: 1800 nM
